# Test results taken from ChEMBL document CHEMBL4689842, “EUbOPEN Chemogenomics Library wave 1” (2021).
# System: Fibroblast
# Assay: Multiplex assay against human fibroblast
# Type: toxicity, cell-based
# Outline: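 Hoechst33342, BioTracker Green Microtubule Cytoskeleton Dye, MitoTracker Red and Annexin V Alexa Fluor 680 were added to live cells at seeding, and imaging on a CQ1 microscope at 37°C and 5% CO2 followed compound addition. Gating by CellPathfinder machine learning separated cells into Hoechst high-intensity objects or normal cells, then normal cells into healthy, pyknosed or fragmented nuclei, then pyknosed cells into mitotic or apoptotic. Per cents of healthy-nucleus cells are reported for the tubulin, mitochondrial-mass and membrane-permeability phenotypes.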
# [1] = 12 h, 1 µM, compound concentration 1 uM, replicate 1
# [2] = 12 h, 1 µM, compound concentration 1 uM, replicate 2
# [3] = 12 h, 10 µM, compound concentration 10 uM, replicate 1
# [4] = 12 h, 10 µM, compound concentration 10 uM, replicate 2
# [5] = 24 h, 1 µM, compound concentration 1 uM, replicate 1
# [6] = 24 h, 1 µM, compound concentration 1 uM, replicate 2
# [7] = 24 h, 10 µM, compound concentration 10 uM, replicate 1
# [8] = 24 h, 10 µM, compound concentration 10 uM, replicate 2
# [9] = 48 h, 1 µM, compound concentration 1 uM, replicate 1
# [10] = 48 h, 1 µM, compound concentration 1 uM, replicate 2
# [11] = 48 h, 10 µM, compound concentration 10 uM, replicate 1
# [12] = 48 h, 10 µM, compound concentration 10 uM, replicate 2
compound,measurement,setting,value
COc1cccc([C@@H](C)NCCCc2ccccc2Cl)c1.Cl [TECALCET HYDROCHLORIDE],Population Apoptotic (%),[1],55%
same,Population Fragmented Nuclei (%),[1],20%
same,Population Healthy Nuclei (%),[1],53%
same,Population Hoechst High Intensity Objects (%),[1],9%
same,Population Membrane Permeable-Phenotype (%),[1],22%
same,Population Mitochondria Different-Phenotype (%),[1],4%
same,Population Mitotic Cells (%),[1],44%
same,Population Normal (%),[1],90%
same,Population Pyknosed Nuclei (%),[1],25%
same,Population Tubulin-Different-Phenotype (%),[1],53%
same,Total Cell Count,[1],222
same,Population Apoptotic (%),[2],16%
same,Population Fragmented Nuclei (%),[2],10%
same,Population Healthy Nuclei (%),[2],81%
same,Population Hoechst High Intensity Objects (%),[2],10%
same,Population Membrane Permeable-Phenotype (%),[2],6%
same,Population Mitochondria Different-Phenotype (%),[2],20%
same,Population Mitotic Cells (%),[2],83%
same,Population Normal (%),[2],89%
same,Population Pyknosed Nuclei (%),[2],8%
same,Population Tubulin-Different-Phenotype (%),[2],18%
same,Total Cell Count,[2],70
same,Population Apoptotic (%),[3],62%
same,Population Fragmented Nuclei (%),[3],26%
same,Population Healthy Nuclei (%),[3],43%
same,Population Hoechst High Intensity Objects (%),[3],12%
same,Population Membrane Permeable-Phenotype (%),[3],11%
same,Population Mitochondria Different-Phenotype (%),[3],17%
same,Population Mitotic Cells (%),[3],37%
same,Population Normal (%),[3],87%
same,Population Pyknosed Nuclei (%),[3],29%
same,Population Tubulin-Different-Phenotype (%),[3],71%
same,Total Cell Count,[3],183
same,Population Apoptotic (%),[4],41%
same,Population Fragmented Nuclei (%),[4],7%
same,Population Healthy Nuclei (%),[4],75%
same,Population Hoechst High Intensity Objects (%),[4],5%
same,Population Membrane Permeable-Phenotype (%),[4],18%
same,Population Mitochondria Different-Phenotype (%),[4],90%
same,Population Mitotic Cells (%),[4],58%
same,Population Normal (%),[4],94%
same,Population Pyknosed Nuclei (%),[4],17%
same,Population Tubulin-Different-Phenotype (%),[4],96%
same,Total Cell Count,[4],83
same,Population Apoptotic (%),[5],56%
same,Population Fragmented Nuclei (%),[5],28%
same,Population Healthy Nuclei (%),[5],50%
same,Population Hoechst High Intensity Objects (%),[5],10%
same,Population Membrane Permeable-Phenotype (%),[5],26%
same,Population Mitochondria Different-Phenotype (%),[5],4%
same,Population Mitotic Cells (%),[5],43%
same,Population Normal (%),[5],89%
same,Population Pyknosed Nuclei (%),[5],21%
same,Population Tubulin-Different-Phenotype (%),[5],62%
same,Total Cell Count,[5],217
same,Population Apoptotic (%),[6],77%
same,Population Fragmented Nuclei (%),[6],8%
same,Population Healthy Nuclei (%),[6],80%
same,Population Hoechst High Intensity Objects (%),[6],8%
same,Population Membrane Permeable-Phenotype (%),[6],6%
same,Population Mitochondria Different-Phenotype (%),[6],6%
same,Population Mitotic Cells (%),[6],22%
same,Population Normal (%),[6],91%
same,Population Pyknosed Nuclei (%),[6],10%
same,Population Tubulin-Different-Phenotype (%),[6],12%
same,Total Cell Count,[6],95
same,Population Apoptotic (%),[7],61%
same,Population Fragmented Nuclei (%),[7],25%
same,Population Healthy Nuclei (%),[7],53%
same,Population Hoechst High Intensity Objects (%),[7],17%
same,Population Membrane Permeable-Phenotype (%),[7],13%
same,Population Mitochondria Different-Phenotype (%),[7],31%
same,Population Mitotic Cells (%),[7],38%
same,Population Normal (%),[7],82%
same,Population Pyknosed Nuclei (%),[7],21%
same,Population Tubulin-Different-Phenotype (%),[7],75%
same,Total Cell Count,[7],178
same,Population Apoptotic (%),[8],35%
same,Population Fragmented Nuclei (%),[8],8%
same,Population Healthy Nuclei (%),[8],70%
same,Population Hoechst High Intensity Objects (%),[8],8%
same,Population Membrane Permeable-Phenotype (%),[8],24%
same,Population Mitochondria Different-Phenotype (%),[8],91%
same,Population Mitotic Cells (%),[8],64%
same,Population Normal (%),[8],91%
same,Population Pyknosed Nuclei (%),[8],20%
same,Population Tubulin-Different-Phenotype (%),[8],92%
same,Total Cell Count,[8],97
same,Population Apoptotic (%),[9],54%
same,Population Fragmented Nuclei (%),[9],28%
same,Population Healthy Nuclei (%),[9],60%
same,Population Hoechst High Intensity Objects (%),[9],10%
same,Population Membrane Permeable-Phenotype (%),[9],19%
same,Population Mitochondria Different-Phenotype (%),[9],3%
same,Population Mitotic Cells (%),[9],45%
same,Population Normal (%),[9],89%
same,Population Pyknosed Nuclei (%),[9],10%
same,Population Tubulin-Different-Phenotype (%),[9],42%
same,Total Cell Count,[9],229
same,Population Apoptotic (%),[10],0%
same,Population Healthy Nuclei (%),[10],70%
same,Population Hoechst High Intensity Objects (%),[10],13%
same,Population Membrane Permeable-Phenotype (%),[10],13%
same,Population Mitochondria Different-Phenotype (%),[10],4%
same,Population Mitotic Cells (%),[10],100%
same,Population Normal (%),[10],87%
same,Population Pyknosed Nuclei (%),[10],1%
same,Population Tubulin-Different-Phenotype (%),[10],40%
same,Total Cell Count,[10],100
same,Population Apoptotic (%),[11],76%
same,Population Fragmented Nuclei (%),[11],46%
same,Population Healthy Nuclei (%),[11],45%
same,Population Hoechst High Intensity Objects (%),[11],21%
same,Population Membrane Permeable-Phenotype (%),[11],6%
same,Population Mitochondria Different-Phenotype (%),[11],16%
same,Population Mitotic Cells (%),[11],23%
same,Population Normal (%),[11],78%
same,Population Pyknosed Nuclei (%),[11],8%
same,Population Tubulin-Different-Phenotype (%),[11],60%
same,Total Cell Count,[11],207
same,Population Apoptotic (%),[12],0%
same,Population Fragmented Nuclei (%),[12],56%
same,Population Healthy Nuclei (%),[12],43%
same,Population Hoechst High Intensity Objects (%),[12],15%
same,Population Membrane Permeable-Phenotype (%),[12],0%
same,Population Mitochondria Different-Phenotype (%),[12],12%
same,Population Mitotic Cells (%),[12],100%
same,Population Normal (%),[12],84%
same,Population Pyknosed Nuclei (%),[12],0%
same,Population Tubulin-Different-Phenotype (%),[12],76%
same,Total Cell Count,[12],138
